Experimental data: ChEMBL document CHEMBL1133838, “Novel 5-vinyl pyrimidine nucleosides with potent anti-hepatitis B virus activity” (Bioorg Med Chem Lett, 2001)
Values after ≈ are worked out from the molar mass of the structure shown.

Key:
Homo sapiens [1] = species on record: Homo sapiens; assay: Concentration required to reduce the proliferation of PHA stimulated human peripheral blood T lymphocytes; format: functional
In short: (§1)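 Fresh human peripheral blood T lymphocytes stimulated with PHA and grown with drug. Cellular DNA synthesis followed by [methyl-3H]thymidine incorporation. Value is the concentration (μg/mL) reducing proliferation to 50% of untreated PHA-stimulated controls. Tested up to 50 μg/mL.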

Vero [2] = assay: Compound was evaluated for cytotoxicity against stationary Vero cells using MTT assay; format: functional; details: Chlorocebus sabaeus
In short: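 Stationary Vero cells exposed to drug for 3 days. Viability read by MTT assay against untreated controls. CC50 taken as the concentration (μg/mL) giving 50% loss of viability. ">" means 50% was not reached at the highest concentration tested.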

Vero [3] = assay: Concentration required to inhibit plaque formation by HSV-1 strain KOS (TK+) in monolayers of vero cells; format: functional, cell-based; details: Chlorocebus sabaeus
In short: (§2)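 Vero cells seeded one day ahead. Infected with HSV-1 KOS (TK+) or TK-deficient KOSSB at ~100 PFU/well for 1 h at 37 °C. Inoculum replaced by medium with serial drug dilutions in duplicate, then refined by 1:2 dilutions. Acyclovir control at 5 and 1 μg/mL (TK+) or 50, 25, 10, 1 μg/mL (TK−). After 48 h at 37 °C, fixed with methanol and Giemsa-stained. Plaques counted against no-drug wells for EC50.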

Vero [4] = assay: Concentration required to inhibit plaque formation by HSV-1 strain KOSSB (TK-) in monolayers of vero cells; format: functional, cell-based; details: Chlorocebus sabaeus; in short: as §2
Nucleic Acid = assay: Concentration required to reduce the viral DNA in infected cells to 50% of untreated infected controls.; format: functional, cell-based; details: Duck hepatitis B virus
In short: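 Confluent primary hepatocyte cultures from chronically DHBV-infected Pekin ducks treated with drug. Viral DNA in cells measured against untreated infected controls. EC50 in μg/mL. Three independent experiments, with the range of EC50 reported.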

Duck hepatitis B virus = assay: Percent inhibition of viral DNA in the presence of 10 ug/mL compound compared to untreated infected controls in duck hepatocytes
Homo sapiens [5] = species on record: Homo sapiens; assay: Concentration required to reduce the proliferation of PHA stimulated human peripheral blood T lymphocytes to 50% of untreated PHA Stimulated control; format: functional; in short: as §1

Compound | EC50 (Nucleic Acid) [µg/mL] | IC50 (Homo sapiens [1]) [µg/mL] | CC50 (Vero [2]) [µg/mL] | EC50 (Vero [3]) [µg/mL] | EC50 (Vero [4]) [µg/mL] | Inhibition (Duck hepatitis B virus) [%] | IC50 (Homo sapiens [5]) [µg/mL]
C=Cc1cn(COCCO)c(=O)[nH]c1=O | > 10 | > 50 | > 100 | > 25 | > 50 | 40.6 | –
Nc1nc(O)c2ncn(CCC(CO)CO)c2n1 [PENCICLOVIR] | 0.3 (≈ 1.18 µM) | – | – | – | – | – | –
Nc1nc2c(ncn2COCCO)c(=O)[nH]1 [ACYCLOVIR] | – | – | > 100 | 0.5 (≈ 2.22 µM) | 40 (≈ 178 µM) | – | –
Nc1ccn([C@@H]2CSC(CO)O2)c(=O)n1 (single isomer, unassigned) [LAMIVUDINE] | 0.01 (≈ 0.0436 µM) | – | > 100 | – | – | 96 | > 50

Now from value to compound, other results behind:

EC50 (Nucleic Acid) [µg/mL] | Compound | IC50 (Homo sapiens [1]) [µg/mL] | CC50 (Vero [2]) [µg/mL] | EC50 (Vero [3]) [µg/mL] | EC50 (Vero [4]) [µg/mL] | Inhibition (Duck hepatitis B virus) [%] | IC50 (Homo sapiens [5]) [µg/mL]
3 (≈ 12.5 µM) | C=Cc1cn(CCC(CO)CO)c(=O)[nH]c1=O | > 50 | > 100 | > 25 | > 50 | 77.5 | –
1.5 (≈ 5.88 µM) | Nc1nc2c(ncn2COC(CO)CO)c(=O)[nH]1 [GANCICLOVIR] | – | – | – | – | – | –
1 (≈ 4.13 µM) | C=Cc1cn(COC(CO)CO)c(=O)[nH]c1=O | > 50 | > 100 | > 25 | > 50 | 81 | –
